From ChEMBL document CHEMBL4138240, “Structure-guided design, synthesis and evaluation of oxazolidinone-based inhibitors of norovirus 3CL protease” (Eur J Med Chem, 2018)

What was measured:
[1] = Inhibition of Norovirus 3CL protease using Edans-DFHLQ/GP-Dabcyl as substrate preincubated for 30 mins followed by substrate addition measured for 1 hr by FRET assay
Summary of the method: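 Protease preincubated at 37 °C for 30 min with serially diluted compound (up to 100 μM) or DMSO in assay buffer: 20 mM HEPES pH 8, 200 mM NaCl, 0.4 mM EDTA, 60% glycerol, 6 mM DTT. Substrate was then added. Fluorescence (ex 360/em 460 nm) was read for 1 h, with no-protease background subtracted. IC50 came from variable-slope dose-response fits.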

[2] = tested on: Norovirus; assay: Antiviral activity against Norovirus replicon infected in human HG23 cells assessed as inhibition of viral RNA replication after 48 hrs by qRT-PCR method; type: functional, organism-based
Summary of the method: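 HG23 cells carrying the NV replicon, confluent or semi-confluent, were given medium with compound (up to 100 μM) or DMSO (<0.1%) for 48 h. Total RNA was then extracted and viral genome quantified by real-time qRT-PCR. EC50 was derived from curve fitting.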

[3] = Cytotoxicity against human HG23 cells after 72 hrs by crystal violet staining-based assay; type: cell-based

IC50 [1] | EC50 ([2]; Norovirus, HG23, 48 h) | EC50 [2] | Compound | CC50 at 72 h [3]
8.2 µM | 12.3 µM | – | CC(C)C[C@@H](C(=O)N[C@@H](C[C@@H]1CCNC1=O)C(O)S(=O)(=O)O)N1CC(Cc2cccc(Cl)c2)OC1=O (stereo in doubt; 12A) | –
13.2 µM | – | 17.5 µM | CC(C)C[C@@H](C(=O)N[C@@H](C[C@@H]1CCNC1=O)C(O)S(=O)(=O)O)N1CC(Cc2cccc(Cl)c2)OC1=O (stereo in doubt; 12B) | > 100 µM
10.6 µM | 17.3 µM | – | CC(C)C[C@@H](C(=O)N[C@@H](C[C@@H]1CCNC1=O)C(O)S(=O)(=O)O)N1CC(COCc2cccc(Cl)c2)OC1=O (mixture of isomers) | > 100 µM

Further lines, the compound ahead of its results:

Compound | IC50 [1] | EC50 ([2]; Norovirus, HG23, 48 h) | EC50 [2] | CC50 at 72 h [3]
CC(C)C[C@@H](C(=O)N[C@@H](C[C@@H]1CCNC1=O)C(O)S(=O)(=O)O)N1CC(COc2cccc(Cl)c2)OC1=O (mixture of isomers) | 8.5 µM | 7.6 µM | – | > 100 µM
CC(C)C[C@@H](C(=O)N[C@H](C=O)C[C@@H]1CCNC1=O)N1CC(COc2cccc(Cl)c2)OC1=O (mixture of isomers) | 3.8 µM | 8.2 µM | – | > 100 µM
CC(C)C[C@@H](C(=O)N[C@H](C=O)C[C@@H]1CCNC1=O)N1CC(Cc2cccc(Cl)c2)OC1=O (stereo in doubt; 8A) | 7.3 µM | 11.5 µM | – | –
CC(C)C[C@@H](C(=O)N[C@H](C=O)C[C@@H]1CCNC1=O)N1CC(Cc2cccc(Cl)c2)OC1=O (stereo in doubt; 8B) | 15.3 µM | – | 15.3 µM | > 100 µM
O=C1NCC[C@H]1C[C@H](NC(=O)[C@H](CC1CCCCC1)N1CC(Cc2cccc(Cl)c2)OC1=O)C(O)S(=O)(=O)O (mixture of isomers) | 15.1 µM | 8.1 µM | – | 46.1 µM
CC(C)C[C@@H](C(=O)N[C@H](C=O)C[C@@H]1CCNC1=O)N1CC(COCc2cccc(Cl)c2)OC1=O (mixture of isomers) | 8.1 µM | 14.8 µM | – | > 100 µM
O=C[C@H](C[C@@H]1CCNC1=O)NC(=O)[C@H](CC1CCCCC1)N1CC(Cc2cccc(Cl)c2)OC1=O (mixture of isomers) | 13.5 µM | 6.7 µM | – | 55.2 µM
